Target: T1, Polyunsaturated fatty acid 5-lipoxygenase (Rattus norvegicus, UniProt P12527)
T1 sequence (P12527 whole entry): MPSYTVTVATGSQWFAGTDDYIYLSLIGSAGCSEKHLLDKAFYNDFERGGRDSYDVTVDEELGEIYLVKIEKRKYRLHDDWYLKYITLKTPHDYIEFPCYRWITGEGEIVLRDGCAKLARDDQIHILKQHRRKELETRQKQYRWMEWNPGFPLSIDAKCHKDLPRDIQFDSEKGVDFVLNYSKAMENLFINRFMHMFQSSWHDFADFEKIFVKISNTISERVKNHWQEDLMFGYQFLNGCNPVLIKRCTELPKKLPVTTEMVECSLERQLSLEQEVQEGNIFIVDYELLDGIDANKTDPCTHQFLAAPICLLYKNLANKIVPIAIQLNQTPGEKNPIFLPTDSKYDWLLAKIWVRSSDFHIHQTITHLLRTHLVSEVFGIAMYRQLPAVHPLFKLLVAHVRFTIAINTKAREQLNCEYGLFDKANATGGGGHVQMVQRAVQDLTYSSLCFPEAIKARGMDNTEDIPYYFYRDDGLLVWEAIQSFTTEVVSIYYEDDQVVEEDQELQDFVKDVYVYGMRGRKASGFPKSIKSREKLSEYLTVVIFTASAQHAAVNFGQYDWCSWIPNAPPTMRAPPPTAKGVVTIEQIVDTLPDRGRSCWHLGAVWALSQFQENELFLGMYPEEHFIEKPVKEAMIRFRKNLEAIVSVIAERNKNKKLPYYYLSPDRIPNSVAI
Assay: Inhibition of 5-lipoxygenase in Wistar rat peritoneal leukocytes
Summary of the method: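 Leukocytes (~85% PMNs) were elicited in male Wistar rats (200-300 g) with ip 6% oyster glycogen and harvested 16-20 h later. Cells at 2.5 × 10^6/mL in complete HBSS were tested in triplicate, preincubated with the sample (in DMSO, or CHCl3 evaporated) for 10 min at 37 °C, then given A23187 for 10 min. Supernatant LTB4 was measured by RIA (3H-LTB4 tracer, rabbit antiserum, 18 h, 4 °C).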

With C=C1CCCC(C)C(=O)C(=O)[C@@H]2[C@@H]1CC2(C)C (stereo partly specified) [buddledin B] as the compound, how does the IC50 read?
The IC50 was greater than 200 µM.
